# Measured values published in ChEMBL document CHEMBL1131028, “Nucleosides and nucleotides. 177. 9-(6,7-dideoxy-beta-D-allo-hept-5- ynofuranosyl)adenine: a selective and potent ligand for P3 purinoceptor-like protein” (J Med Chem, 1998).
# Activity calls are given as the source filed them. The calls are words filed in the database; no cut-off is given here.
# Tests used:
# P3 purinoceptor = assay: Binding activity was evaluated on P3 purinoceptor-like protein from rat brain membranes by using [3H]NECA (40 nM).
# Summary of the method: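 Partially purified P3LP: rat brain membranes solubilized in CHAPS, then hydroxylapatite chromatography; A1, A2A, A2B and A3 adenosine receptors and adenotin absent from the preparation.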
# [1] = target: Adenosine receptor A2a (Rattus norvegicus) (UniProt P30543); conditions: Membrane, 100 uM
# [2] = target: T1, Adenosine receptor A1 (Rattus norvegicus) (UniProt P25099); assay: Inhibition of [3H]- DPCPX binding to Adenosine A1 receptor of rat brain membranes at 10 uM; type: cell membranes; conditions: Membrane
# T1 sequence (whole entry): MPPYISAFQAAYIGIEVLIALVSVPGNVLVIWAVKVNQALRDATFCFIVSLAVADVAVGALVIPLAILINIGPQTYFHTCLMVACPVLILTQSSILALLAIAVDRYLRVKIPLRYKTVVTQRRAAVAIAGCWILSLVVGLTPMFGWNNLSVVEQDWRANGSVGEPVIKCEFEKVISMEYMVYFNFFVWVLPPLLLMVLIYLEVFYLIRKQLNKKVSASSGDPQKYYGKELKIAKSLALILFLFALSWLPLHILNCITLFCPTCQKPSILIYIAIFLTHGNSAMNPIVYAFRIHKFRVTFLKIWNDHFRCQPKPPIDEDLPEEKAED
# Summary of the method: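 Rat brain membranes labelled with [3H]DPCPX (2 nM) to measure A1 receptor binding; test compound displacement read as percent inhibition at a single concentration.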
# [3] = target: T2, Adenosine receptor A3 (Rattus norvegicus) (UniProt P28647); assay: Inhibition of [125I]AB-MECA (0.15 nM) binding to Adenosine A3 receptor of RBL-2H3 cell membranes; No inhibition at 10 uM
# T2 sequence (whole entry): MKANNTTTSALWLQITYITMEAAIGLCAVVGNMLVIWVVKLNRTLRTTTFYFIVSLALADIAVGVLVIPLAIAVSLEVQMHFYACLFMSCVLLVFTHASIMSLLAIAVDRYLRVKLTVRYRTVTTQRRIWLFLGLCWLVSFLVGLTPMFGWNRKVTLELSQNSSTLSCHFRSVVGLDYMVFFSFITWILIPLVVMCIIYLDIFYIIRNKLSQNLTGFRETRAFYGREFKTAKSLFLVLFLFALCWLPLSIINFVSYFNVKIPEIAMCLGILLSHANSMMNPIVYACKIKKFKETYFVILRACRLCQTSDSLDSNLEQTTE
# [4] = target: T3, Adenosine receptor A2b (Rattus norvegicus) (UniProt P29276); assay: Activity against Adenosine A2B receptor as cAMP production in VA-13 cells; No inhibition at 100 uM; type: functional, cell-based
# T3 sequence (whole entry): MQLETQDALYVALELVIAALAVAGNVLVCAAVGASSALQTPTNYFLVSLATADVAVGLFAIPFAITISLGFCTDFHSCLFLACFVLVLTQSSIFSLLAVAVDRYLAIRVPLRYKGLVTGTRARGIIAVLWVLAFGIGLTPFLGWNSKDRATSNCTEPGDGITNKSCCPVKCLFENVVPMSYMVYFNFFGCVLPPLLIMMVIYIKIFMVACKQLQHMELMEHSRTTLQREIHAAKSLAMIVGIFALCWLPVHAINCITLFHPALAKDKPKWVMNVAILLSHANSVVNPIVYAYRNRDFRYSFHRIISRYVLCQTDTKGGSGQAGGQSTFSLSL
# Adenosine receptor A1 = target: T4, Adenosine receptor A1 (Rattus norvegicus, UniProt P25099); assay: Inhibition of [3H]- DPCPX binding to Adenosine A1 receptor ofrat brain membranes
# T4 sequence (P25099 whole entry): T1 sequence (whole entry)
# [5] = target: T2, Adenosine receptor A3 (Rattus norvegicus); assay: Inhibition of [125I]AB-MECA (0.15 nM) binding to Adenosine A3 receptor of RBL-2H3 cell membranes; No inhibition at 10 uM; type: cell-based
# Sequence of Adenosine receptor A2a (Rattus norvegicus) (P30543 whole entry): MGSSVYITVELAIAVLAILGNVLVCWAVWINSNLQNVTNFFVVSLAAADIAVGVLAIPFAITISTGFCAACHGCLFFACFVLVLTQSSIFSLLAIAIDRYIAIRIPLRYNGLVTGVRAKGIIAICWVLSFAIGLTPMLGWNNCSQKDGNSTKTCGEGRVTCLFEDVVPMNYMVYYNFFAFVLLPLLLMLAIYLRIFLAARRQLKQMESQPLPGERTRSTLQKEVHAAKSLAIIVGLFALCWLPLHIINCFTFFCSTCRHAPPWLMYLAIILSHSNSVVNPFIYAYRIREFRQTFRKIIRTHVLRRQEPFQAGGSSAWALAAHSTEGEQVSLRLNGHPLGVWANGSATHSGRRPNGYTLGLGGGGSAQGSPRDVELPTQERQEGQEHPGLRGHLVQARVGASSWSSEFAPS
SMILES,Ki (P3 purinoceptor),also measured
[N-]=[N+]=NC[C@H]1OC(n2cnc3c(N)ncnc32)[C@H](O)[C@@H]1O (stereo not given in full),81 nM,
C#C[C@@H](O)[C@H]1OC(n2cnc3c(N)ncnc32)[C@H](O)[C@@H]1O (stereo not given in full),450 nM,inhibition [1]: 40%; inhibition [2]: 21%; inhibition [3]: inactive; inhibition [4]: inactive
NC(=O)[C@H]1OC(n2cnc3c(N)ncnc32)[C@H](O)[C@@H]1O (stereo not given in full),64 nM,
CCCSC[C@H]1OC(n2cnc3c(N)ncnc32)[C@H](O)[C@@H]1O (stereo not given in full),1100 nM,
CCNC(=O)[C@H]1O[C@@H](n2cnc3c(N)ncnc32)[C@H](O)[C@@H]1O [NECA],37 nM,
Nc1ncnc2c1ncn2C1O[C@H](CSc2ccccc2)[C@@H](O)[C@H]1O (stereo not given in full),54 nM,
Nc1ncnc2c1ncn2C1O[C@H](CSCc2ccccc2)[C@@H](O)[C@H]1O (stereo not given in full),70 nM,
C#C[C@H]1OC(n2cnc3c(N)ncnc32)[C@H](O)[C@@H]1O (stereo not given in full),280 nM,
N#C[C@H]1OC(n2cnc3c(N)ncnc32)[C@H](O)[C@@H]1O (stereo not given in full),64 nM,
CNC(=O)[C@H]1O[C@@H](n2cnc3c(N)ncnc32)[C@H](O)[C@@H]1O,51 nM,
CN(C)C(=O)[C@H]1OC(n2cnc3c(N)ncnc32)[C@H](O)[C@@H]1O (stereo not given in full),21000 nM,
Nc1ncnc2c1ncn2C1O[C@H](CCl)[C@@H](O)[C@H]1O (stereo not given in full),84 nM,
C#C[C@H](O)[C@H]1OC(n2cnc3c(N)ncnc32)[C@H](O)[C@@H]1O (stereo not given in full),19 nM,inhibition [1]: 40%; Inhibition (Adenosine receptor A1): 33%; inhibition [5]: inactive
